From the M2OR odorant receptor database

Biological target: T1, OR5M10 (Homo sapiens) (UniProt Q6IEU7)
T1 sequence (whole entry): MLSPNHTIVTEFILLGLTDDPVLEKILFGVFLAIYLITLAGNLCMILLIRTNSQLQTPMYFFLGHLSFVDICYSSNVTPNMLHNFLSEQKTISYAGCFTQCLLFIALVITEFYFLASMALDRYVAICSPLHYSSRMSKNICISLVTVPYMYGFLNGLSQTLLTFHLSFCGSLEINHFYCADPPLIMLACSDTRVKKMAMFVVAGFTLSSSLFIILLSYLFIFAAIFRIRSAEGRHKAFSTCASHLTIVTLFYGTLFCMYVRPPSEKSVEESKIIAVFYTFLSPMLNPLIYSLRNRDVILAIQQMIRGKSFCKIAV
Details: stereoisomer not certain
Outline: (§1)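 Each entry records the cell line, G-protein, co-transfected protein and tags used. Methods varied with the source, often transient luciferase assays in mammalian cell lines. A receptor–molecule pair is called responsive (active) if the original authors judged its signal statistically different from baseline and non-responsive (inactive) otherwise.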

Odorant receptor agonist call, inactive:
CC(=O)c1c(C)c([N+](=O)[O-])c(C(C)(C)C)c([N+](=O)[O-])c1C, CCC(S)C(C)CO (centres undefined), CC1=C(O)C(=O)C(C)O1 (centres undefined), CC1CCCCCCCCCCCCC(=O)C1 (centres undefined), CC1=C(O)C(=O)OC1C (centres undefined), CCCCCC(=O)C(C)C(C)=O (centres undefined), CCC1OC(=O)C(O)=C1C (centres undefined), CCCC(S)CCOC(C)=O (centres undefined), CCCCCCC=CCCC=O, CCCCC(S)C(C)CO (centres undefined), Cc1cnc(C)c(C)n1, CCCCCC(S)C(C)CO (centres undefined), CC1=NC(C)C(C)S1 (centres undefined), CC(CO)CS (centres undefined), CCC1OC(C)=C(O)C1=O (centres undefined)

Biological target: T2, OR5M11 (Homo sapiens) (UniProt Q96RB7)
T2 sequence (whole entry): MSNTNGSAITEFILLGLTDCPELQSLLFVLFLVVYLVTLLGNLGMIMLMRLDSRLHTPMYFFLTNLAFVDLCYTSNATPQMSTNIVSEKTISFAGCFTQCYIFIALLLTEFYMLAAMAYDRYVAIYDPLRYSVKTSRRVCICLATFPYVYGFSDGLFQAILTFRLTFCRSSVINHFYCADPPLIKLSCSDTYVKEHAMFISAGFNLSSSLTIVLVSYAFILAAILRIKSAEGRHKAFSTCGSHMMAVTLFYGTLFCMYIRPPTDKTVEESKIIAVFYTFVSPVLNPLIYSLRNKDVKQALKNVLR
Details: stereoisomer not certain
Outline: as §1

Odorant receptor agonist call, active:
CCCCC(S)C(C)CO (centres undefined)

Odorant receptor agonist call, inactive:
CC(=O)c1c(C)c([N+](=O)[O-])c(C(C)(C)C)c([N+](=O)[O-])c1C, CCC(S)C(C)CO (centres undefined), CC1=C(O)C(=O)C(C)O1 (centres undefined), CC1CCCCCCCCCCCCC(=O)C1 (centres undefined), CC1=C(O)C(=O)OC1C (centres undefined), CCCCCC(=O)C(C)C(C)=O (centres undefined), CCC1OC(=O)C(O)=C1C (centres undefined), CCCC(S)CCOC(C)=O (centres undefined), CCCCCCC=CCCC=O, Cc1cnc(C)c(C)n1, CCCCCC(S)C(C)CO (centres undefined), CC1=NC(C)C(C)S1 (centres undefined), CC(CO)CS (centres undefined), CCC1OC(C)=C(O)C1=O (centres undefined)

Biological target: T3, OR5M3 (Homo sapiens) (UniProt Q8NGP4)
T3 sequence (whole entry): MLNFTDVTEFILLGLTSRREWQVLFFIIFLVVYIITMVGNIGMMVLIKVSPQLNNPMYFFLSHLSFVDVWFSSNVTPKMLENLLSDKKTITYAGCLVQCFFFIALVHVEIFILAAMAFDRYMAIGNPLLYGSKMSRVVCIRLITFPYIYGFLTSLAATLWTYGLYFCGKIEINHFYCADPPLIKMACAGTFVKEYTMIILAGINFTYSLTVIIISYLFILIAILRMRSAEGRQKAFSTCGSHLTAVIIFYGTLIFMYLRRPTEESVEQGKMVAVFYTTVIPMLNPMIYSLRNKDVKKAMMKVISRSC
Details: stereoisomer not certain
Outline: as §1

Odorant receptor agonist call, active:
CC1=C(O)C(=O)C(C)O1 (centres undefined), CCC1OC(C)=C(O)C1=O (centres undefined)

Odorant receptor agonist call, inactive:
CC(=O)c1c(C)c([N+](=O)[O-])c(C(C)(C)C)c([N+](=O)[O-])c1C, COc1nccnc1C(C)C, CCC(C)c1nccnc1OC (centres undefined), CCC(S)C(C)CO (centres undefined), CC1CCCCCCCCCCCCC(=O)C1 (centres undefined), CC1=C(O)C(=O)OC1C (centres undefined), CCCCCC(=O)C(C)C(C)=O (centres undefined), CC(=O)c1cnccn1, CCC1OC(=O)C(O)=C1C (centres undefined), CCCC(S)CCOC(C)=O (centres undefined), CCc1ncc(C)nc1CC, CCCCCCC=CCCC=O, CCCCC(S)C(C)CO (centres undefined), Cc1cnc(C)c(C)n1, CCCCCC(S)C(C)CO (centres undefined), CC1=NC(C)C(C)S1 (centres undefined), CC(CO)CS (centres undefined)
